Assay outcomes: PubChem BioAssay, Johns Hopkins Ion Channel Center
KCNK3 block = human KCNK3 channel inhibition, primary screen; O14649; CHO-KCNK3 thallium flux, FluxOR fluorescence; active compounds read low; B-score at 10 µM; 340,000 tested, 0.84% active; AID 602410;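 active = B-score under library mean minus 4 SD, starting fluorescence ratio at most library mean plus 5 SD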;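 also: more negative B-score means stronger inhibition of thallium flux through KCNK3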
hERG rescue = hERG (human) protection from proarrhythmic block | Q12809 | CHO-hERG, FluxOR thallium flux, dofetilide IC70 present | activation (rescue from dofetilide block), less the hit threshold, % at 10 µM | 310,000 tested, 0.51% active | AID 1511;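 active = activation above the mean of controls blocked by dofetilide plus 5 SD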;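 also: thallium influx through hERG after potassium depolarization seen as dye fluorescence rise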
KCNQ1 block = blocks the human KCNQ1 potassium channel. P51787. 310,000 tested, 1.3% active. CHO-K1 KCNQ1, FluxOR thallium flux fluorescence; active compounds read high. B-score at 10 µM;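 active = compounds whose thallium flux B-score, printed positive for inhibition, exceeds three library SD while starting fluorescence stays within three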;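 also: channel opened by potassium depolarization with thallium stimulus after 20 min compound exposure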
KCNQ1 pot = human KCNQ1 channel potentiation or activation; P51787; CHO-K1 KCNQ1, thallium flux FluxOR fluorescence; active compounds read high; B-score at 10 µM; AID 2648; 310,000 tested, 0.35% active;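 active = fluorescence ratio B-score, a plate-corrected score, at least three library SD, with initial intensity B-score within 5 SD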
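assay system = CHO-K1 cells stably expressing KCNQ1 | medium = assay buffer, equal DMSO in all wells | timing = 37 °C overnight plating, 90-min dark dye load, 20-min compound pretreatment | measured by = kinetic FluxOR thallium fluorescence, 10-s 1-Hz baseline, 110-s post-stimulus read | measure = fluorescence change relative to baseline, converted to B score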
KCNK9 inh = inhibitors of human KCNK9 two-pore domain potassium channel; HEK293 KCNK9, FluxOR thallium flux fluorescence; active compounds read low; AID 488922; 310,000 tested, 1.2% active; B-score at 10 µM; Q9NPC2;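 active = ratio B-score over 3 SD below the library mean, with starting fluorescence within 5 SD of its mean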;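 also: negative B-score means less thallium flux so channel inhibition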
Numbers without * were called inactive; i = inactive; · = no result given. In the library only some 3.1% were active in any assay of this set; here they are far more common.

SMILES	KCNK3 block	hERG rescue	KCNQ1 block	KCNQ1 pot	KCNK9 inh
COc1ccc(CN(C)c2ncnc3sccc23)c(OC)c1OC	i	-13	i	i	i
Cc1ccc(N(C)S(=O)(=O)c2ccc(C)cc2)cc1	i	-8	i	i	i
COC(=O)/C(=C\Nc1ccc(Cl)c2ccccc12)c1ncc(C(F)(F)F)cc1Cl	i	-6	i	i	i
Cc1noc(C)c1COc1ccc(C(=O)N2CCN(S(=O)(=O)c3cccc(F)c3)CC2)cc1	i	·	·	·	·
COc1ccc(OC)c(NC(=O)C2CCCN(S(=O)(=O)c3cccc4nsnc34)C2)c1 (configuration not stated)	i	-2	i	i	i
c1ccc(N2CCN(c3nc(-c4cccs4)nc4ccccc34)CC2)cc1	i	-17	i	i	-14*
CCOCCCN(Cc1cc2cc(C)cc(C)c2[nH]c1=O)C(=O)N(CC)CC	i	-15	i	i	i
COC(=O)c1ccc(C2C(C#N)=C(N)Oc3cc(O)ccc32)cc1 (configuration not stated)	i	61*	i	i	i
O=C(CSc1nc2ccccc2c(=O)n1-c1ccc(F)cc1F)Nc1ccc2c(c1)CCC2	i	-11	i	i	-7.6*
CC1=NN(c2ccccc2)C(=O)/C1=C/c1ccc(Cl)cc1	i	-6	8*	i	i
CCn1c(=O)c2cc(C(=O)N(C)c3cc(C)ccc3OC)sc2c2ccccc21	i	-13	i	i	-15*
CCCCOC(=O)CSc1nc2c(cc1C#N)C(=O)CC(C)(C)C2	i	-6	i	i	-8.1*
CCN1C(=O)c2cccc3c(NC(=O)c4ccc5c(c4)OCCO5)ccc1c23	-10*	-7	i	i	i
Cc1ccc(NC(=O)CN(C)C(=O)CSc2nnc(N)s2)cc1	i	·	·	·	·
O=c1cc(O)c2ccccc2n1Cc1ccccc1Cl	i	5.3*	i	i	i
CC(C)c1ccc(OCC(=O)NNC(=S)NC(=O)c2cccs2)c(Br)c1	i	-12	i	30*	i
O=C(c1ccco1)N1CCCC(N2CCN(c3ccccc3F)CC2)C1 (configuration not stated)	i	-2	i	i	i
Cc1cc(Cl)ccc1OCC(=O)NNC(=O)C1CCCO1 (configuration not stated)	i	-5	i	26*	i
CSc1ccc(CN(C)Cc2cc(=O)oc3c(C)c(C)ccc23)cc1	i	-15	7*	i	i
COC(=O)c1sc(NC(=S)NNC(=O)c2c(Br)c(C)nn2C)c(C(=O)OC)c1C	i	-11	6*	i	i
CCOC(=O)C(NC(=O)c1ccccc1)=C(C)C	i	5.4*	i	i	i
COc1ccc(S(=O)(=O)Nc2ccccc2C(=O)NCc2ccco2)cc1	i	-8	i	i	i
COc1cc(/C=C(\C#N)C(=O)c2c[nH]c3ccccc23)cc(OC)c1O	i	-13	7*	i	i
Cc1ccc(C(=O)Nc2sc3c(c2C(=O)NCc2ccco2)CCCC3)cc1	i	-10	i	i	i
COc1cccc(NC(=O)CN(C)C(=O)/C=C/c2cn(-c3ccccc3)nc2-c2ccc(OC)c(OC)c2)c1	i	·	·	·	·
COc1ccccc1CC(=O)Nc1cc2oc3ccccc3c2cc1OC	i	-1	i	i	-6.9*
Cc1cc(C)cc(C(=O)NCC(=O)N2CCN(C(c3ccccc3)c3ccccc3)CC2)c1	i	-17	6*	i	i
CCCCn1c(N)c(N(CCOC)C(=O)CCNC(=O)c2ccc(Br)cc2)c(=O)[nH]c1=O	i	-12	i	i	i
O=C(/C=C/c1ccc(F)cc1)c1cc(Br)ccc1O	i	-7	i	i	i
O=C(NCC(c1cccs1)N1CCOCC1)C1CCN(S(=O)(=O)c2cccc(C(F)(F)F)c2)CC1 (configuration not stated)	i	-6	i	9*	i
